Measurements published in publication PMC10524360 (Cell chemical biology, 2023).
“Also recorded” adds a separate entry of the source. Residues, ends and D or L forms follow the SMILES beside them. *: point of attachment. Cbz = O=C(OCc1ccccc1)*; CH2F = FC*

Assays:
H460^C Cas9 cells [1] = assay: cell death; format: cell-based, human; settings: for effect on cell death induced by co-treatment of FSEN1 and RSL3: H460^C Cas9, 5 μM RSL3 + 1 μM FSEN1, Z-VAD 10 μM, Nec1s 1 μM; for effect on cell death induced by co-treatment of FSEN1 and RSL3 / effect on cell death induced by DHA and FSEN1 together: Fer-1 2 μM, DFO 100 μM, idebenone 10 μM, tocopherol 10 μM; for minimal dose that achieves maximal synergy for inducing ferroptosis: checkerboard FSEN1 (0–15 μM) x RSL3 (0–15 μM)
How it was run: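 H460C Cas9 cells get dose series of RSL3 or DHA with vehicle or 1 μM FSEN1, plus ferroptosis inhibitors where indicated (Fer-1 2 μM, DFO 100 μM, idebenone 10 μM, tocopherol 10 μM). Dead cells are stained with SYTOX Green and imaged on IncuCyte over 24 hr. Lethal fraction is dead/total cells, and its AUC is fit against concentration (variable slope) for EC50. Mean ± SEM, 2–3 biological replicates.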

H460^C GPX4^KO cells = assay: cell death; format: cell-based, human
How it was run: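 Cells were seeded in triplicate at 1000–1500 cells/well (384-well) 24 h before treatment. Test compound was added in medium with 30 nM SYTOX Green, and the plates were imaged (IncuCyte, 37°C, 5% CO2) every 1.5 or 3 h over 24 h. Lethal fraction = SYTOX+/(SYTOX+ plus mCherry+) objects; AUC averaged over three biological replicates; EC50 from a variable-slope fit.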

NQO1 = NQO1 (Homo sapiens, UniProt P15559); assay: in vitro NQO1 CoQ1 oxidoreductase activity assay; format: biochemical; settings: increasing concentrations of FSEN1
NQO1, sequence (P15559 2-274 limits assumed): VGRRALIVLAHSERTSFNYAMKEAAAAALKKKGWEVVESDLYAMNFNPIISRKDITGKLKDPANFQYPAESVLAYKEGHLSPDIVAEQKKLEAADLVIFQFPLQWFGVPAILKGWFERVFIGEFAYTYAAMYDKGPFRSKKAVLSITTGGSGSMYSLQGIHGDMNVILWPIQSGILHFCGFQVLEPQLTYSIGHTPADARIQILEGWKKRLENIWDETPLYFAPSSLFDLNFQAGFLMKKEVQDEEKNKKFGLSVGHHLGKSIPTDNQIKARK

H460^C Cas9 cells [2] = assay: lipid peroxidation assay; format: cell-based, human; settings: 1 μM FSEN1 with 200 nM RSL3
How it was run: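 Cells in 6-well plates were treated 5 h with 200 nM RSL3 ± 1 μM test compound. They were washed in DPBS with Ca/Mg, labelled with BODIPY 581/591 C11 and trypsinised. Green fluorescence was measured by flow cytometry (FITC channel, >10,000 cells). Mean ± SD of n=3; one-way ANOVA with Tukey's test.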

A375 melanoma cells = assay: cell death in A375 cells; format: cell-based, human; settings: 1 μM FSEN1
How it was run: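 Melanoma cells were treated with the test compound (1 μM), with 2 μM Fer-1 where indicated. Cell death was quantified as SYTOX Green-positive objects per mm2; mean ± SEM of two biological replicates.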

[3] = system: FSP1^KO cells overexpressing mFSP1; assay: RSL3-induced ferroptosis in FSP1 knockout cells overexpressing mouse FSP1; format: cell-based, human
How it was run: (§1)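 H460C knockout cells (mFSP1-overexpressing where stated) were seeded at 1500 cells/well in 384-well plates 24 h before treatment. Drug-containing medium with 30 nM SYTOX Green was added and cells were imaged in an IncuCyte at 37°C, 5% CO2 every 4 h for 24 h. Lethal fraction = SYTOX+/(SYTOX+ plus mCherry+) objects; AUC was fitted to a variable-slope curve for EC50.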

[4] = metabolic stability in mouse liver microsomes; format: in vitro ADME; settings: mouse liver microsomes 0.5 mg/mL, 2 μM FSEN1
How it was run: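 The test compound (2 μM) was incubated with 0.5 mg/mL mouse liver microsomes and 1.0 mM NADPH at 37°C, in triplicate, and sampled at 0, 5, 15, 30 and 45 min. Controls were no NADPH (negative) and 2 μM midazolam (positive). t1/2 = ln2/k; CLint = ln2/t1/2 × incubation volume/microsomal protein (μL/min/mg).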

[5] = in vivo pharmacokinetics in mice; design: species or system BALB/c mice; settings: single 20 mg/kg I.P. dose
How it was run: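 Mice (20–25 g) were group-housed five per cage at 22°C on a 12 h light/dark cycle. Each received a single 20 mg/kg intraperitoneal dose in a vehicle containing 20% DMSO, 20% ethanol and 20% PEG40. Plasma Cmax and elimination half-life are reported as median (IQR), n=5.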

H460^C FSP1^KO cells = assay: cell death; format: cell-based, human; settings: for cell death, single agent: 24 h library screen, 40 μM compounds
How it was run: as §1

purified mFSP1 = target: T1, purified mFSP1 (Mus musculus, UniProt Q8BUE4); assay: in vitro mFSP1 CoQ1 oxidoreductase activity assay; format: biochemical; settings: 125 nM mFSP1
T1 sequence (Q8BUE4 2-380 isoform Q8BUE4-2 limits assumed): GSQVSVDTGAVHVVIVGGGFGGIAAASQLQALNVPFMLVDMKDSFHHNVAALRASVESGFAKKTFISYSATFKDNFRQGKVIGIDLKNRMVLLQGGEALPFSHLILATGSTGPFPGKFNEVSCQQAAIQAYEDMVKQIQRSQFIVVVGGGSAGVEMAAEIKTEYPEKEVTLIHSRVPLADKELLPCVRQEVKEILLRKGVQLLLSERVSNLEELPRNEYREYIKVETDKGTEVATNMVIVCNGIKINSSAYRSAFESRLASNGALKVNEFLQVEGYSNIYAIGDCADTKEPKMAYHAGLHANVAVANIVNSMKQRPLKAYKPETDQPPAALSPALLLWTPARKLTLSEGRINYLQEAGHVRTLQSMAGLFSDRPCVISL
How it was run: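 Purified enzyme in PBS was shaken briefly with the test compound (DMSO) and preincubated 30 min at RT. A 2X NADH/CoQ1 mix started the reaction; final 400 μM CoQ1, 500 μM NADH, 0.01–20 μM compound. Mouse FSP1 was used at 125 nM to match the specific activity of 12.5 nM human FSP1. Absorbance at 355 nm was read every 2.5 min; percent activity was used for IC50.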

FSP1 = target: T2, FSP1 (Homo sapiens, UniProt Q9BRQ8); assay: FSP1 enzyme kinetics; format: biochemical
T2 sequence (Q9BRQ8 2-373 limits assumed): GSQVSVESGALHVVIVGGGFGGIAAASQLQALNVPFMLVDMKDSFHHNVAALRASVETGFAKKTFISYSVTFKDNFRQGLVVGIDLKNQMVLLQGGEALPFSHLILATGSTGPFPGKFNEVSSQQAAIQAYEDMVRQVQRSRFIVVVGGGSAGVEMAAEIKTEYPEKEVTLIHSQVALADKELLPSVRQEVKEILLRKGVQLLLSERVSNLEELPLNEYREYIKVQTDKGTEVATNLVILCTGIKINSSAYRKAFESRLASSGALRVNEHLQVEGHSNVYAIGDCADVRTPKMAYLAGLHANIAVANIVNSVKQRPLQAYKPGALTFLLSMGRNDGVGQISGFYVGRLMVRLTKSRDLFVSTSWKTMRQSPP
How it was run: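 His-tagged human FSP1 (expressed in E. coli, Ni-NTA purified) in PBS was preincubated 30 min at RT with the test compound. NADH series: 25 nM enzyme, 10 μM CoQ-coumarin, 1–50 μM NADH, 50–500 nM compound. CoQ-coumarin series: 6.25 nM enzyme, 1–30 μM CoQ-coumarin, 200 μM NADH, 12.5–125 nM compound. Fluorescence (Ex 405/Em 475 nm) read every 15 s at RT; three biological replicates; Vmax and Km by nonlinear regression.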

A549 lung cancer cells = assay: RSL3-induced cell death in A549 cells; format: cell-based, human; settings: RSL3 with 1 μM FSEN1

Which “effect on cell death induced by co-treatment of FSEN1 and RSL3” value (“effect … of FSEN1 and RSL3” below) (H460^C Cas9 cells [1]) does the source give for tocopherol here?
The value was “blocked”.

And the “effect on cell death induced by DHA and FSEN1 together” value (“effect … by DHA and FSEN1 together” below) (H460^C Cas9 cells [1]; H460^C cells, 1 μM FSEN1)?
Its value is “strongly suppressed”.

For `Cc1ccc(-c2c(C#N)c(N)n3c(nc4ccccc43)c2C#N)cc1` [iFSP1, reference compound], which “cell death, single agent” value (H460^C GPX4^KO cells) is on record?
Its value is “selectively triggered cell death”.

And the “cell death, single agent” value (H460^C Cas9 cells [1]; H460^C Cas9 cells)?
The value was “not in the H460^C Cas9 cells”.

Which “effect on CoQ oxidoreductase activity of NQO1” value (NQO1) does the source give for `COc1ccc(N2CCN(Cc3cn4c(-c5ccc(Br)cc5)nnc4s3)CC2)cc1` [FSEN1] here?
The value was “no effect”.

And the “lipid peroxidation (BODIPY C11)” value (H460^C Cas9 cells [2])?
Its value is “sensitized cells to lipid peroxidation”.

And the EC50 (H460^C GPX4^KO cells; read-out: EC50 for triggering cell death, lethal fraction (AUC) over 24 hr)?
Its EC50 is 0.0694 µM.

And the “sensitization to cell death induced by GPX4 inhibitors RSL3 and ML162” value (H460^C Cas9 cells [1]; H460^C Cas9 cells, 1 μM FSEN1)?
Its value is “sensitized”.

What about the “sensitization to cell death induced by DHA and FINO2” value (H460^C Cas9 cells [1]; H460^C cells, 1 μM FSEN1) of the same molecule?
The value was “strongly sensitized”.

And the “minimal dose that achieves maximal synergy for inducing ferroptosis” value (H460^C Cas9 cells [1]; H460^C Cas9 cells)?
The value was 0.55 µM.

And the “ferroptosis in the absence of an RSL3 co-treatment” value (A375 melanoma cells)?
Its value is “induced a small amount of ferroptosis”.

And the “effect on ferroptosis sensitivity (RSL3)” value ([3]; FSP1^KO cells overexpressing mFSP1, 1 μM FSEN1)?
The value was “no effect”.

What about the “effect on sensitivity to RSL3” value ([3]; FSP1^KO cells overexpressing mFSP1, FSEN1 up to 15 μM) of the same molecule?
Its value is “no effect”.

What about the “intrinsic clearance (CLint)” value [4] of the same molecule?
Its value is 11.54 μL/min/mg protein.

And the median elimination half-life ([5]; n=5, IQR 6.1 – 8.8)?
The median elimination half-life was 8.0 h.

And the “median maximum plasma concentration” value ([5]; n=5, IQR 71.0–123.0)?
Its value is 97.6 ng/mL.

What about the “additional sensitization to DHA and FINO2 induced cell death” value (H460^C FSP1^KO cells; FSP1^KO cells, 1 μM FSEN1) of the same molecule?
The value was “no additional sensitizing effect”.

What about the “effect on sensitivity to RSL3-induced cell death” value (H460^C FSP1^KO cells; H460^C FSP1^KO cells, 1 μM FSEN1) of the same molecule?
The value was “did not result in any additional sensitization; also recorded: no effect”.

And the “effect on CoQ1 oxidoreductase activity of purified mFSP1” value (purified mFSP1)?
Its value is “no effect”.

What about the “change in Kcat values” (FSP1; as FSEN1 concentrations increased) of the same molecule?
Its value is “decrease”.

What about the “mechanism of FSP1 inhibition” value (FSP1; varied NADH and CoQ-coumarin, parallel Lineweaver-Burke slopes) of the same molecule?
Its value is “uncompetitive inhibitor”.

And the “sensitizing effect on ferroptosis induction” value (A549 lung cancer cells)?
Its value is “particularly large sensitizing effect”.

For `COC(=O)c1ccc([C@@H]2c3[nH]c4ccccc4c3C[C@@H](C(=O)OC)N2C(=O)CCl)cc1` [RSL3], which “cell death, single agent” value (H460^C Cas9 cells [1]; H460^C Cas9 cells) is on record?
The value was “not the H460^C Cas9 cells”.

And the “minimal dose that achieves maximal synergy for inducing ferroptosis” value (H460^C Cas9 cells [1]; H460^C Cas9 cells)?
Its value is 0.55 µM.

What about the “cell death, single agent” value (H460^C FSP1^KO cells; H460^C FSP1^KO cells) of the same molecule?
The value was “cytotoxic”.

With `C[C@H]1[C@@H](O)O[C@@H]2O[C@@]3(C)CC[C@H]4[C@H](C)CC[C@@H]1[C@@]24OO3` [DHA, dihydroartemisinin, reference compound] as the molecule, how does the “cell death, single agent” value (H460^C Cas9 cells [1]; H460^C Cas9 cells) read?
The value was “induced minimal amounts of ferroptosis on its own”.

And the “cell death, single agent” value (H460^C FSP1^KO cells; H460^C FSP1^KO cells)?
The value was “selectively induced cell death”.

With `COC(=O)C[C@H](NC(=O)[C@H](C)NC(=O)[C@@H](NC(=O)OCc1ccccc1)C(C)C)C(=O)CF` [Z-VAD-FMK] (Cbz-Val-Ala-Asp(OMe)-CH2F) as the molecule, how does the “effect … of FSEN1 and RSL3” value (H460^C Cas9 cells [1]) read?
The value was “no effect”.

For `CCOC(=O)c1ccc(NC2CCCCC2)c(N)c1` [Fer-1, ferrostatin-1], which “effect … of FSEN1 and RSL3” value (H460^C Cas9 cells [1]) is on record?
The value was “blocked”.

And the “effect … by DHA and FSEN1 together” value (H460^C Cas9 cells [1]; H460^C cells, 1 μM FSEN1)?
Its value is “strongly suppressed”.

Which results are given for `COC1=C(OC)C(=O)C(CCCCCCCCCCO)=C(C)C1=O` [idebenone]?
effect on cell death induced by co-treatment of FSEN1 and RSL3 (H460^C Cas9 cells [1]): blocked; effect on cell death induced by DHA and FSEN1 together (H460^C Cas9 cells [1]; H460^C cells, 1 μM FSEN1): strongly suppressed

With `CN1C(=O)NC(Cc2c[nH]c3c(Cl)cccc23)C1=O` (centres unmarked) [Nec1s] as the molecule, how does the “effect … of FSEN1 and RSL3” value (H460^C Cas9 cells [1]) read?
The value was “no effect”.

With `CC(=O)N(O)CCCCCNC(=O)CCC(=O)N(O)CCCCCNC(=O)CCC(=O)N(O)CCCCCN` [DFO, deferoxamine] as the molecule, how does the “effect … of FSEN1 and RSL3” value (H460^C Cas9 cells [1]) read?
The value was “blocked”.

And the “effect … by DHA and FSEN1 together” value (H460^C Cas9 cells [1]; H460^C cells, 1 μM FSEN1)?
The value was “completely suppressed”.
